Experimental findings from ChEMBL document CHEMBL1127420, “Syntheses of racemic and nearly optically pure ether lipids and evaluation of in vitro antineoplastic activities” (J Med Chem, 1994) are described below.

Structures are written as SMILES. Where only a bound is given, the exact number is not on record here.

Data set [1] concerns B-lymphoblastic leukemic cell line. The data set can be described thus: Cytotoxicity was assessed by measurement of cytosolic lactic dehydrogenase (LDH) leakage after 24 hr incubation with human B-lymphoblastic leukemic ([…]) cell line. Format: functional. Particulars: for IC50: Homo sapiens, B-lymphoblastic leukemic cell line, 24 h, read-out: ID50 (the source's name). In short, it runs like this: (§1)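 Log-phase cells were washed and resuspended in phenol red-free RPMI 1640, then mixed 1:1 with lipid in serum medium. Final conditions were 5 × 10^5 cells/mL, 0–50 µg/mL ether lipid and 0.5% ethanol, in triplicate at 37 °C in 5% CO2 for 24 h. Supernatant LDH was measured with lactate/INT/PMS/NAD in Tris pH 8.2, read at 490 nm after 3 min. % cytotoxicity = (E−S)/(M−S), with M from freeze-thaw. ID50 came from nonlinear regression, mean ± SD.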

In another data set the test system is HuT78. The data set can be described thus: Cytotoxicity was assessed by measurement of cytosolic lactic dehydrogenase (LDH) leakage after 24 hr incubation with human cutaneous T-lymphoma (Hut 78) cell line. Type of data set: functional. Particulars: for IC50: Homo sapiens, HuT78, 24 h, read-out: ID50 (the source's name). The method in brief: as §1
Data set [2] can be described thus: Cytotoxicity was assessed by measurement of cytosolic lactic dehydrogenase (LDH) leakage after 24 hr incubation with freshly isolated human peripheral lymphocytes. To be noted: read-out: ID50. The method in brief:
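Peripheral lymphocytes were pooled from two unmedicated human donors and isolated by the Boyum method, giving >85% lymphocytes; viability was checked by trypan blue. Cytotoxicity was measured as 24 h LDH leakage into the medium and expressed as % of maximal freeze-thaw release after subtracting spontaneous release. ID50 came from a nonlinear regression fit of cytotoxicity versus dose.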

Another data set has as its system CCRF-CEM. The data set can be described thus: Cytotoxicity was assessed by measurement of cytosolic lactic dehydrogenase (LDH) leakage after 24 hr incubation with human T-lymphoblastic leukemic (CEM) cell line. Type of data set: functional. Particulars: for IC50: Homo sapiens, CCRF-CEM, 24 h, read-out: ID50 (the source's name). In short, it runs like this: as §1

Consider `CCCCCCCCCCCCCCCCCCOCC(COP(=O)(O)O[C@@H](C)C[N+](C)(C)C)OC.[OH-]` (stereo partly drawn), for which the results for the IC50 (in data set [1]; in the data set with HuT78; in the data set on CCRF-CEM) were 9.8 µg/mL, 9.3 µg/mL and 2.3 µg/mL, respectively. Also, the CC50 at 24 h in data set [2] is above 100 µg/mL.

In the case of `CCCCCCCCCCCCCCCCCCOCC(COP(=O)(O)OC[C@H](C)[N+](C)(C)C)OC.[OH-]` (stereo partly drawn), the IC50 in data set [1] was 8.9 µg/mL; in the data set on HuT78 it was 5.9 µg/mL; in the data set on CCRF-CEM, 2.1 µg/mL. For the same compound, the CC50 at 24 h in data set [2] was above 100 µg/mL.

Take `CCCCCCCCCCCCCCCCCCOCC(COP(=O)(O)O[C@H](C)C[N+](C)(C)C)OC.[OH-]` (stereo partly drawn): the IC50 in data set [1] amounted to 10.1 µg/mL; in the data set with HuT78, 9.1 µg/mL; with CCRF-CEM, 2.7 µg/mL. In addition, in data set [2], the CC50 at 24 h is above 100 µg/mL.

Take `CCCCCCCCCCCCCCCCCCOCC(COP(=O)(O)OCC[N+]1(C)CCOCC1)OC.[OH-]` (stereo not drawn): the IC50 is 8.4 µg/mL in data set [1], 3.4 µg/mL with HuT78 and 2.8 µg/mL with CCRF-CEM. Besides, the CC50 at 24 h in data set [2] amounted to 52.1 µg/mL.

`CCCCCCCCCCCCCCCCCCOCC(COP(=O)(O)OCCN(C)C)OC.O` (stereo not drawn): the IC50 in data set [1] was 9.6 µg/mL; in the data set on HuT78, 3.5 µg/mL; in the data set on CCRF-CEM, 4.6 µg/mL. Besides, in data set [2], the CC50 at 24 h is 24.6 µg/mL.

On to `CCCCCCCCCCCCCCCCCCOCC(COP(=O)(O)OCC[N+](C)(C)C)OC.[OH-]` (stereo in doubt; 2), for which the IC50 in data set [1] is 16.3 µg/mL; with HuT78 it was 4.1 µg/mL; in the data set with CCRF-CEM, 1.9 µg/mL. In addition, the CC50 at 24 h in data set [2] is above 100 µg/mL.

For the compound `CCCCCCCCCCCCCCCCCCOCC(COP(=O)(O)OC[C@@H](C)[N+](C)(C)C)OC.[OH-]` (stereo partly drawn), the figures for the IC50 (in data set [1]; with HuT78; in the data set on CCRF-CEM) were 9.9 µg/mL, 6.9 µg/mL and 2 µg/mL, respectively. The CC50 at 24 h in data set [2] was above 100 µg/mL.

Consider `CCCCCCCCCCCCCCCCCCOCC(COP(=O)(O)OCC[N+](C)(C)C)OC.[OH-]` (stereo in doubt; 1), for which the ID50 in data set [1] amounted to 15.3 µg/mL; in the data set with HuT78 it was 4.5 µg/mL; with CCRF-CEM, 1.5 µg/mL.

Regarding `CCCCCCCCCCCCCCCCCCOCC(COP(=O)(O)OCC[N+](C)(C)C)OC.[OH-]` (stereo in doubt; 3), the ID50 in data set [1] came out at 20.4 µg/mL; in the data set with HuT78, 6.6 µg/mL; in the data set with CCRF-CEM, 2 µg/mL.

Take `CCCCCCCCCCCCCCCCCCOCC(COP(=O)(O)OCC[N+]1(C)CCCC1)OC.[OH-]` (stereo not drawn): the figures for the IC50 (in data set [1]; in the data set with HuT78; with CCRF-CEM) were 13.2 µg/mL, 9.3 µg/mL and 2.7 µg/mL, respectively. Moreover, the CC50 at 24 h in data set [2] came to 22.7 µg/mL.
